Experimental data reported in ChEMBL document CHEMBL3751721, “Development of acridine derivatives as selective Mycobacterium tuberculosis DNA gyrase inhibitors” (Bioorg Med Chem, 2016).
≈ marks a conversion by molar mass, not a printed value. Calls of active or inactive are those of the source. No cut-off for these calls is given here.

What was measured:
[1] = Inhibition of Mycobacterium tuberculosis DNA topoisomerase 1
[2] = target: DNA gyrase subunit A/DNA gyrase subunit B (Mycobacterium tuberculosis (strain ATCC 25618 / H37Rv), UniProt P9WG45+P9WG47); experiment: Inhibition of Mycobacterium tuberculosis DNA gyrase assessed as inhibition of DNA supercoiling after 30 mins by electrophoresis
[3] = target: DNA gyrase subunit B (Mycobacterium smegmatis) (UniProt P0C559); experiment: Inhibition of Mycobacterium smegmatis GyrB by ATPase assay; details: Mycolicibacterium smegmatis
[4] = target: DNA gyrase (Staphylococcus aureus) (UniProt P0A0K8+P20831); experiment: Inhibition of Staphylococcus aureus DNA gyrase assessed as inhibition of DNA supercoiling; assay type: protein-complex assay
[5] = test system: Escherichia coli; experiment: Inhibition of Escherichia coli DNA gyrase assessed as inhibition of DNA supercoiling
[6] = target: DNA gyrase (Pseudomonas aeruginosa) (UniProt P48372+Q9I7C2); experiment: Inhibition of Pseudomonas aeruginosa DNA gyrase assessed as inhibition of DNA supercoiling; assay type: protein-complex assay
[7] = test system: Mycobacterium tuberculosis; experiment: Inhibition of Mycobacterium tuberculosis DNA topoisomerase 1 assessed as DNA relaxation at 50 uM
[8] = test system: Mycobacterium tuberculosis; experiment: Antimicrobial activity against Mycobacterium tuberculosis H37Rv ATCC 27294 after 28 days by alamar blue assay; assay type: functional; details: H37Rv ATCC 27294, 672 h
[9] = Cytotoxicity against mouse RAW264.7 cells assessed as inhibition of cell growth at 50 uM after 72 hrs by MTT assay; assay type: cell-based
Summary of the method: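 RAW 264.7 mouse macrophages exposed to compound at 50 µM for 72 h. Viability read by MTT conversion to formazan, reported as percent inhibition.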

[10] = Inhibition of zebrafish ERG at 1 to 30 uM; parameters: species or system Danio rerio
Summary of the method: (§1)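 Zebrafish embryos from 2 female:3 male breeding, raised in E3 medium at 28 °C. Compound given at 1 to 30 µM in 0.1% DMSO vehicle, 20 µM terfenadine as reference, 4 h incubation. Embryos treated with tricaine, then 30 beats timed per atrium and ventricle. Rate = 1800/time(s) beats/min; AV ratio derived from these counts.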

[11] = Toxicity in zebrafish embryo assessed as heart rate at 30 uM; parameters: species or system Danio rerio; details: in vivo; summary of the method: as §1
[12] = Toxicity in zebrafish embryo assessed as atrio-ventricular ratio at 30 uM; parameters: species or system Danio rerio; details: in vivo; summary of the method: as §1

Sequence of DNA gyrase subunit A/DNA gyrase subunit B (P9WG45 whole entry): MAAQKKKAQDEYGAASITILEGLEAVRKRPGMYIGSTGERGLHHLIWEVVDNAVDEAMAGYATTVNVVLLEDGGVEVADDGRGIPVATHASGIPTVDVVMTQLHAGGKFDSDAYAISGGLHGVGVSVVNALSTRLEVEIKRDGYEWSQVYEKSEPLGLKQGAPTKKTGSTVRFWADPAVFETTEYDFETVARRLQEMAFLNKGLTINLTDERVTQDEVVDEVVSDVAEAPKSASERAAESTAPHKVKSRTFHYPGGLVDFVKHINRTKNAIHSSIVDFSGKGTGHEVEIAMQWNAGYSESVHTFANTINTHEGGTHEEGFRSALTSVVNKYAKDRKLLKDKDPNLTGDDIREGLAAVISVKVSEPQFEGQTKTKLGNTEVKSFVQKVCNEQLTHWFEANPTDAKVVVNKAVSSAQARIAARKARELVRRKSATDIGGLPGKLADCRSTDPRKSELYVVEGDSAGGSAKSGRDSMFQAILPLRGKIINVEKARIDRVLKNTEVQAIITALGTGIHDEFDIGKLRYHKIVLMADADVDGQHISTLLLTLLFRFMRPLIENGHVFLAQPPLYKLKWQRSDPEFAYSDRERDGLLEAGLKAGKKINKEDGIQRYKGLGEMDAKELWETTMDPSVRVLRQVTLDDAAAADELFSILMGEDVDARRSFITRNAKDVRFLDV
Sequence of DNA gyrase subunit A/DNA gyrase subunit B (P9WG47 whole entry): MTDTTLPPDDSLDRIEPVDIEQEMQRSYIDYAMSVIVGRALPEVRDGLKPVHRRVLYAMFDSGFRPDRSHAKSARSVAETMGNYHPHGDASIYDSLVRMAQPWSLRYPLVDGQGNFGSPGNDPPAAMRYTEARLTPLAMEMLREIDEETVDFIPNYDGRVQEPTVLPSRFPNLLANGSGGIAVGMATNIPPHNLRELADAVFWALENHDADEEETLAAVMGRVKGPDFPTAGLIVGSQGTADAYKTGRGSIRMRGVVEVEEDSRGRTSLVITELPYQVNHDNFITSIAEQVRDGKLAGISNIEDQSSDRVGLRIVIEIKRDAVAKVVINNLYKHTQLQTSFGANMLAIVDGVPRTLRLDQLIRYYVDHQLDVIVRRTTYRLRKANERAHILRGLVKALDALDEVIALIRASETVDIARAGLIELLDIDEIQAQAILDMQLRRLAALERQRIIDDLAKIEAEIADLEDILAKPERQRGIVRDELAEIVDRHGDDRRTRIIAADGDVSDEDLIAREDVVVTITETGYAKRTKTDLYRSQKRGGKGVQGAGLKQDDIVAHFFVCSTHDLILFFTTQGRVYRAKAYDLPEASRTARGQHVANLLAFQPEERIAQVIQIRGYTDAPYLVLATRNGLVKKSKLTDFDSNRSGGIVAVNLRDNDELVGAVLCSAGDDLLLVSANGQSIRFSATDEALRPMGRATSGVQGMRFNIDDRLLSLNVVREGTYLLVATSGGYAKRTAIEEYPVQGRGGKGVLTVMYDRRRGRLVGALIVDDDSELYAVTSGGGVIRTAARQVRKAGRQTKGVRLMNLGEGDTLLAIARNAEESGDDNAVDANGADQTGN
Sequence of DNA gyrase subunit B (Mycobacterium smegmatis) (P0C559 2-675 limits assumed): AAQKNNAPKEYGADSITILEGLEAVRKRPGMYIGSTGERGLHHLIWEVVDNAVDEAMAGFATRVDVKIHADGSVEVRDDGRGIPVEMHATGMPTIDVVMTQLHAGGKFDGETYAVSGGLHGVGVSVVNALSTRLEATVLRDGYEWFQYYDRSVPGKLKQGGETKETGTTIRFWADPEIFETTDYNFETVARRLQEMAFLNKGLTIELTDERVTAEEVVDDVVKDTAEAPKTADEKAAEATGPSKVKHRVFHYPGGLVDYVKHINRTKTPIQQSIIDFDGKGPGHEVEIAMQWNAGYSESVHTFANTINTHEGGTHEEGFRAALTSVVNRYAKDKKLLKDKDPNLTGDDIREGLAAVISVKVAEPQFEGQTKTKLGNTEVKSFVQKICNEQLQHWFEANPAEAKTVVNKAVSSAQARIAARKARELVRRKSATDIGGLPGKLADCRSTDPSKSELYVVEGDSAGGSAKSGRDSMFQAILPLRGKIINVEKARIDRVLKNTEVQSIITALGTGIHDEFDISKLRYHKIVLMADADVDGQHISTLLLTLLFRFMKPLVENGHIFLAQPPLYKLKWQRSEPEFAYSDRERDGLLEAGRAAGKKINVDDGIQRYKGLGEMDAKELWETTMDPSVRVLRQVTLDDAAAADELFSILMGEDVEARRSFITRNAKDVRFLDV
Sequence of DNA gyrase (Staphylococcus aureus) (P0A0K8 2-644 limits assumed): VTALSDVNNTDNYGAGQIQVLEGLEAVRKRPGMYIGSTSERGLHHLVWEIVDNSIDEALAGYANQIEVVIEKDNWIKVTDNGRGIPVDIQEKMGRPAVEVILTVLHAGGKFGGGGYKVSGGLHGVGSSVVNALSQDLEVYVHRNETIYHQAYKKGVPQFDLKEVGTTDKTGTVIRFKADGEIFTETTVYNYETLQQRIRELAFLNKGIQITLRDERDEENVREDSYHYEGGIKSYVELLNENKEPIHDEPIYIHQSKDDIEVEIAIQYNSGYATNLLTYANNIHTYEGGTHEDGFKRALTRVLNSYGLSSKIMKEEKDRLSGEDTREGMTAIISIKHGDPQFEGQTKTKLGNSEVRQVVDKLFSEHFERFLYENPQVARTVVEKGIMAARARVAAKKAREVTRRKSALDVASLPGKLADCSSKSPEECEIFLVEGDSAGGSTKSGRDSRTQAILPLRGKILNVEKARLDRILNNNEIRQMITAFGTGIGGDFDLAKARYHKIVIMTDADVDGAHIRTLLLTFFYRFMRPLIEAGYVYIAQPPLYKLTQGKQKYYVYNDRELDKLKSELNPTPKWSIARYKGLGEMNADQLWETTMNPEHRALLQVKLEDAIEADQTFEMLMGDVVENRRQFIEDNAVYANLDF
Sequence of DNA gyrase (Staphylococcus aureus) (P20831 whole entry partner): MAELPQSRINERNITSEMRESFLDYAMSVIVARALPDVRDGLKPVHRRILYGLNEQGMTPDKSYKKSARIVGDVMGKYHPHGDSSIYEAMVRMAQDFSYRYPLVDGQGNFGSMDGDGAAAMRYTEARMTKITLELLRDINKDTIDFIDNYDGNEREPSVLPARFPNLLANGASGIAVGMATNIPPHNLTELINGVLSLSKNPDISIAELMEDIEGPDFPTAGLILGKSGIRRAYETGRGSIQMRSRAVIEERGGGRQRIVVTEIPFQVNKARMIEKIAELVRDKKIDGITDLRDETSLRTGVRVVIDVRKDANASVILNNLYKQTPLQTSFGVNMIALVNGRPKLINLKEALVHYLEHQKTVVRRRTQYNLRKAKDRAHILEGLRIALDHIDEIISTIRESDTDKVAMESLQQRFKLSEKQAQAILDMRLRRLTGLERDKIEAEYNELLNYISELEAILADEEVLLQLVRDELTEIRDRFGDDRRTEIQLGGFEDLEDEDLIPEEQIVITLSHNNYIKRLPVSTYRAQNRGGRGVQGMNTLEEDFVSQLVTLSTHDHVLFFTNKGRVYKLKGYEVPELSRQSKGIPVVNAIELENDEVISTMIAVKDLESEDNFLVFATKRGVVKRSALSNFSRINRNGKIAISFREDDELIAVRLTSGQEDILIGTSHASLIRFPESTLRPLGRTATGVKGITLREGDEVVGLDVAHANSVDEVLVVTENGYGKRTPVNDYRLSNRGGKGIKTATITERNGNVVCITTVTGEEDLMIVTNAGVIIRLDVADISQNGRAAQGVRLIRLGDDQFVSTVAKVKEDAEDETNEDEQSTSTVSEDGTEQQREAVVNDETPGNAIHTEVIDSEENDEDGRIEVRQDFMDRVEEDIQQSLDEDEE

Row | SMILES | IC50 [1] [µM] | IC50 [2] [µM] | inhibition [3] | inhibition [4] | inhibition [5] | inhibition [6] | inhibition [7] | MIC [8] [µM] | inhibition at 72 h, 50 µM [9] [%] | inhibition (INH) [10] | Activity [11] | Activity [12]
1 | COc1cc(NS(C)(=O)=O)ccc1Nc1c2ccccc2nc2ccccc12 [AMSACRINE] | 10 |  |  |  |  |  |  |  |  |  |  | 
2 | Cc1ccc2nc3ccccc3c(Nc3ccc(NC(=S)Nc4ccccc4)cc3)c2c1 |  | 6.3 | inactive | inactive | inactive | inactive | inactive | 7.2 (≈ 3.13 µg/mL) | 10.8 |  |  | 
3 | O=C(Nc1ccccc1)Nc1ccc(Nc2c3ccccc3nc3ccccc23)cc1 |  | 32.6 | inactive | inactive | inactive | inactive | inactive | > 61.8 | 30.4 |  |  | 
4 | Cc1ccc(NC(=S)Nc2ccc(Nc3c4ccccc4nc4ccc(C)cc34)cc2)cc1 |  | 26.9 | inactive | inactive | inactive | inactive | inactive | 55.7 (≈ 25 µg/mL) | 35 |  |  | 
5 | O=S(=O)(Nc1ccc(Nc2c3ccccc3nc3ccc(Cl)cc23)cc1)c1ccc(Cl)cc1 |  | 12.4 | inactive | inactive | inactive | inactive | inactive | 25.1 (≈ 12.4 µg/mL) | 14.2 |  |  | 
6 | O=S(=O)(Nc1ccc(Nc2c3ccccc3nc3ccc(Cl)cc23)cc1)c1ccccc1 |  | 9.2 | inactive | inactive | inactive | inactive | inactive | 27.2 (≈ 12.5 µg/mL) | 14.5 |  |  | 
7 | Cc1ccc2nc3ccccc3c(Nc3ccc(NC(=O)Nc4ccc([N+](=O)[O-])cc4)cc3)c2c1 |  | 7.4 | inactive | inactive | inactive | inactive | inactive | 13.5 (≈ 6.25 µg/mL) | 33.9 |  |  | 
8 | Cc1ccc(S(=O)(=O)Nc2ccc(Nc3c4ccccc4nc4ccccc34)cc2)cc1 |  | 9.3 | inactive | inactive | inactive | inactive | inactive | 28.4 (≈ 12.5 µg/mL) | 28.4 |  |  | 
9 | Cc1ccc(NC(=O)Nc2ccc(Nc3c4ccccc4nc4ccccc34)cc2)cc1 |  | 13.1 | inactive | inactive | inactive | inactive | inactive | 14.9 (≈ 6.25 µg/mL) | 18.4 |  |  | 
10 | Cc1ccc2nc3ccccc3c(Nc3ccc(NC(=S)Nc4ccc([N+](=O)[O-])cc4)cc3)c2c1 |  | 24.8 | inactive | inactive | inactive | inactive | inactive | > 52.1 | 28.8 |  |  | 
11 | Cc1ccc2nc3ccccc3c(Nc3ccc(NS(=O)(=O)c4ccccc4)cc3)c2c1 |  | 5.86 | inactive | inactive | inactive | inactive | inactive | 28.4 (≈ 12.5 µg/mL) | 39.6 |  |  | 
12 | Cc1ccc(S(=O)(=O)Nc2ccc(Nc3c4ccccc4nc4ccc(C)cc34)cc2)cc1 |  | 9.8 | inactive | inactive | inactive | inactive | inactive | 27.6 (≈ 12.5 µg/mL) | 27.8 |  |  | 
13 | Cc1ccc2nc3ccccc3c(Nc3ccc(NS(=O)(=O)c4ccc(Cl)cc4)cc3)c2c1 |  | 5.21 | inactive | inactive | inactive | inactive | inactive | 6.59 (≈ 3.12 µg/mL) | 11.8 | Not Active | Non-toxic | Non-toxic
14 | O=C(Nc1ccc(Cl)cc1)Nc1ccc(Nc2c3ccccc3nc3ccccc23)cc1 |  | 10.4 | inactive | inactive | inactive | inactive | inactive | 28.5 (≈ 12.5 µg/mL) | 26.2 |  |  | 
15 | O=S(=O)(Nc1ccc(Nc2c3ccccc3nc3ccccc23)cc1)c1ccccc1 |  | 15.1 | inactive | inactive | inactive | inactive | inactive | 14.7 (≈ 6.25 µg/mL) | 42.1 |  |  | 
16 | Cc1ccc(NC(=O)Nc2ccc(Nc3c4ccccc4nc4ccc(Cl)cc34)cc2)cc1 |  | 12.5 | inactive | inactive | inactive | inactive | inactive | 13.8 (≈ 6.25 µg/mL) | 29.2 |  |  | 
17 | Cc1ccc2nc3ccccc3c(Nc3ccc(NC(=O)Nc4ccccc4)cc3)c2c1 |  | 22.1 | inactive | inactive | inactive | inactive | inactive | 29.9 (≈ 12.5 µg/mL) | 24.8 |  |  | 
18 | O=[N+]([O-])c1ccc(NC(=S)Nc2ccc(Nc3c4ccccc4nc4ccc(Cl)cc34)cc2)cc1 |  | 28.8 | inactive | inactive | inactive | inactive | inactive | > 50 | 30.4 |  |  | 
